13 compounds from ChEMBL document CHEMBL1134639, “Conformationally restricted analogues of 1N,14N-bisethylhomospermine (BE-4-4-4): synthesis and growth inhibitory effects on human prostate cancer cells” (2001) can be followed below.

A value given as a limit tells only on which side of the number the result lay.

What all share (type): functional
Assay [1] relates to LNCaP. Nature of the assay: Inhibition of cell growth was determined in LNCaP cell line of Human prostate tumor using MTT assay, on day 6 after treatment. Particulars: read-out: ID50 (the source's name). The method in brief: (§1)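 MTT growth assay on human prostate tumour cells seeded in microtitre plates and incubated overnight at 37 °C in humidified 95% air/5% CO₂. Diluted drug stocks were added to the middle 8 columns, with buffer controls in the outer columns. Each concentration was run in quadruplicate. ID₅₀ is the concentration giving 50% growth inhibition on day 6 of treatment.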
In general terms: Formazan colour is commonly taken as a measure of viable cells.

Assay [2] concerns PC-3. Nature of the assay: Inhibition of cell growth was determined in PC-3 cell line of human prostate tumor using MTT assay, on day 6 after treatment. The following applies: read-out: ID50 (the source's name). The method in brief:
as §1

Assay [3] relates to DU-145. Nature of the assay: Inhibition of cell growth was determined in DU145 cell line of human prostate tumor using MTT assay, on day 6 after treatment. The following applies: read-out: ID50 (the source's name). The method, boiled down:
as §1

Assay [4] relates to DuPro. Nature of the assay: Inhibition of cell growth was determined in DUPRO cell line of human prostate tumor using MTT assay, on day 6 after treatment. Particulars: read-out: ID50 (the source's name). The method in brief: as §1
Assay [5] deals with LNCaP. Nature of the assay: Inhibition of cell growth was determined in LNCaP cell line of human prostate tumor using MTT assay, on day 6 after treatment. Particulars: 144 h, read-out: ID50 (the source's name). The method, boiled down:
as §1

As to `CCNC/C=C\CNC/C=C\CNCCCCNCC`, the IC50 was 0.69 µM in assay [1] (Homo sapiens, LNCaP, 144 h) and more than 31.2 µM in assay [2] (Homo sapiens, PC-3, 144 h).

With `CCNCCCCNC/C=C/CNCCCCNCC`, the IC50 was 0.22 µM in assay [3] (Homo sapiens, DU-145, 144 h) and 0.497 µM in assay [1] (Homo sapiens, LNCaP, 144 h).

With `CCNC/C=C\CNCCCCNCCCCNCC`, the IC50 in assay [1] (Homo sapiens, LNCaP, 144 h) worked out at 0.21 µM.

As to `CCNCCCCNC/C=C\CNCCCCNCC`, the IC50 in assay [3] (Homo sapiens, DU-145, 144 h) was 0.03 µM; in assay [1] (Homo sapiens, LNCaP, 144 h), 0.065 µM; in assay [2] (Homo sapiens, PC-3, 144 h), more than 31.2 µM.

Take `CCNCCCCNCC#CCNCCCCNCC`: the IC50 in assay [4] (144 h) is 3.2 µM; in assay [1] (Homo sapiens, LNCaP, 144 h), 2.2 µM; in assay [2] (PC-3, 144 h), more than 31.2 µM.

Take `CCNCCCCNCc1ccccc1CNCCCCNCC`: the IC50 in assay [4] (Homo sapiens, DuPro, 144 h) is more than 31.2 µM; in assay [1] (Homo sapiens, LNCaP, 144 h) it was more than 31.2 µM; in assay [2] (Homo sapiens, PC-3, 144 h), more than 31.2 µM.

Regarding `CCNC/C=C\CNCCCCNC/C=C\CNCC`, the IC50 turned out to be 0.13 µM in assay [3] (Homo sapiens, DU-145, 144 h); 3 µM in assay [1] (Homo sapiens, LNCaP, 144 h); 0.7 µM in assay [2] (Homo sapiens, PC-3, 144 h).

Take `CCNC/C=C\CNC/C=C\CNC/C=C\CNCC`: the IC50 in assay [1] (Homo sapiens, LNCaP, 144 h) stood at 0.77 µM.

Consider `CCNCCCCNCC1CC1CNCCCCNCC` (stereo in doubt; 4), for which the IC50 in assay [4] turned out to be 0.059 µM; in assay [3], 0.016 µM; in assay [1], 0.21 µM; in assay [2] it was 1.6 µM.

On to `CCNCCCCNCC1CC1CNCCCCNCC` (stereo in doubt; 7), for which the IC50 in assay [3] (Homo sapiens, DU-145, 144 h) was found to be 0.02 µM; in assay [1] (Homo sapiens, LNCaP, 144 h), 0.17 µM; in assay [2] (Homo sapiens, PC-3, 144 h) it was 1.4 µM.

Turning to `CCNCCCCNCC1CCC1CNCCCCNCC` (stereo in doubt; 10), the results for the IC50 in assay [4] and in assay [1] were 0.08 µM and 0.21 µM, respectively.

Turning to `CCNCCCCNCC1CCC1CNCCCCNCC` (stereo in doubt; 13), the IC50 is 0.3 µM in assay [4]; 0.021 µM in assay [3] (Homo sapiens, DU-145, 144 h); 0.7 µM in assay [1]; 4.7 µM in assay [2] (Homo sapiens, PC-3, 144 h).

With `CCNCCCCNCCCCNCCCCNCC` [DIETHYLHOMOSPERMINE], the IC50 was 0.2 µM in assay [4] (Homo sapiens, DuPro, 144 h); 0.03 µM in assay [3] (Homo sapiens, DU-145, 144 h); 0.7 µM in assay [2] (Homo sapiens, PC-3, 144 h); 0.1 µM in assay [5].
